High-throughput results as filed in PubChem.
Shown are actives, neighbours in structure and some others; about 2.2% of the full set was active somewhere.
DNMT1 block: DNMT1 (human) enzyme inhibition | 0.83% of 360,000 active | inhibition (reported as % activation of signal), % at 10 µM | DNMT1 molecular beacon, Hinp1I cleavage, fluorescence | P26358 | AID 588458; in the data active means inhibition above about 50%
SUMO1 PPI mod: alters human SUMO1 binding to SIM partners. P63165. SUMO1 binding to a labelled peptide, TR-FRET, 1 h. AID 602429. 0.33% of 360,000 active. inhibition, % at 20 µM; in the data active means inhibition above about 37%
Target sequence (P63165 whole entry, looked up): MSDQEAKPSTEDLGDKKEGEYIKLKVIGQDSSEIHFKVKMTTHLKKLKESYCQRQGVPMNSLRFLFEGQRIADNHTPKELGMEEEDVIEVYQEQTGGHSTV
Scp-1 inhibitor: blocks human Scp-1 phosphatase activity; Q9GZU7; 0.88% of 340,000 active; AID 493091; inhibition, % at 20 µM; Recombinant Scp1, phosphopeptide, malachite green phosphate absorbance;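 active means inhibition above about 50% at 20 µM, limit read from the data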;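 further: plate controls were DMSO wells with enzyme for no effect and wells lacking enzyme for full effect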
Target sequence (Q9GZU7 76-261 limits assumed): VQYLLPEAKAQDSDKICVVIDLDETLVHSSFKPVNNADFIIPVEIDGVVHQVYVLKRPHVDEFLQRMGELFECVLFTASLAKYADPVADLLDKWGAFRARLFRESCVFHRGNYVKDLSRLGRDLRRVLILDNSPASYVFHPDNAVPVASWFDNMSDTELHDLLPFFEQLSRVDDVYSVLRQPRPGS
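Times: enzyme reaction 45 min at room temperature, colour 5 min, stabilisation 30 min. Material: SCP-1 catalytic fragment, aa 76-261. Medium: Acidic Tris acetate buffer with magnesium and detergent. Signal: colorimetric free-phosphate detection, absorbance 630 nm. Read-out basis: % inhibition of SCP-1 phosphate liberation. Reagent: Phosphorylated 17-residue peptide substrate.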
GRK2 inh: human GRK2 inhibition via aptamer displacement. bead flow cytometry, FAM-aptamer displacement from GRK2. inhibition of aptamer binding, % at 10 µM. 0.59% of 330,000 active;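 active means inhibition of aptamer binding above 40%, roughly 3 SD of noise, on plates passing a quality check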;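 further: median bead fluorescence of bound FAM aptamer so fluorescent compounds give negative values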
LMPTP block: LMPTP (human) inhibition. inhibition, % at 20 µM. P24666. recombinant LMPTP-A, OMFP fluorogenic substrate, fluorescence intensity. 0.22% of 360,000 active;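 active means compounds that cut the enzyme signal by at least half of the control window in the single-dose screen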;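 further: plate controls were DMSO wells with enzyme plus substrate for no effect and substrate without enzyme for full effect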
Target sequence (P24666 whole entry, looked up): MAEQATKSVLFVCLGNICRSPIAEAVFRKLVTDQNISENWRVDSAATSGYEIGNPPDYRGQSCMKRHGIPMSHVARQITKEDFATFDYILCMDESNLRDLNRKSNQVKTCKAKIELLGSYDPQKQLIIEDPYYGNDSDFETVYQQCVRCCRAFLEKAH
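Test system: LMPTP-A phosphatase enzyme. Amount: LMPTP-A at 0.625 nM final in the reaction. Reagent: OMFP substrate, 400 µM final. Times: 50 min at room temperature. Signal: endpoint fluorescence intensity from OMFP dephosphorylation. Read-out basis: % inhibition. Benchmarks: no-enzyme and uninhibited controls.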
STEP block: inhibitors of human striatal-enriched phosphatase STEP. P54829. recombinant STEP, OMFP fluorogenic substrate, fluorescence. inhibition, % at 20 µM. 0.25% of 360,000 active;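 active means inhibition at 20 µM, scaled per plate between control wells, above about 37%, limit read from the data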;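 further: 0% = DMSO with enzyme and substrate and 100% = substrate only without enzyme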
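System: isolated STEP enzyme; schedule: 20 min enzyme reaction at room temperature, protected from light; medium: Bis-Tris buffer pH 6.0, 2.5 mM DTT, 0.005% Tween 20; signal: fluorescence, 480/540 nm; dosing: single compound dose of 20 µM, 1% DMSO final; also added: OMFP substrate, 25 µM final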
GRK2 inh confirm: confirmation of human GRK2 inhibitors displacing RNA aptamer; shares compounds with GRK2 inh; 4% of 2,000 active; aptamer displacement, % at 10 µM; bead-bound GRK2, FAM-aptamer displacement, flow cytometry;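 active means aptamer displacement above 40%, near three times the noise of non-fluorescent compounds, on plates passing quality checks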;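 further: negative values mostly reflect intrinsic compound fluorescence rather than true enhancement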
Aptamer quench SP: aptamer fluorescence quenching in GRK2 counter-screen. shares compounds with GRK2 inh. Carboxyfluorescein RNA aptamer on beads, flow cytometry quenching; hits give low values. fluorescence response (% of DMSO), % at 10 µM. 2,000 tested, under 10 active. AID 504580;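 active means compounds that quench the bead-bound fluorescent RNA probe, cutting fluorescence to under half of the solvent control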;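 further: counterscreen run without GRK2 so only probe quenching by compound is measured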
GRK2 confirm 2: confirmation of human GRK2 inhibitors binding RNA aptamer site | bead-bound GRK2, FAM-aptamer displacement, flow cytometry | 360 tested, under 10 active | inhibition of aptamer binding, % at 10 µM | shares compounds with GRK2 inh | AID 504782;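 active means inhibition of aptamer binding above 40%, about triple the noise seen with nonglowing compounds, on plates passing quality control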;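 further: negative values mostly come from compounds that fluoresce themselves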
FAM quench SP: aptamer fluorescence quenching in GRK2 counter-screen. fluorescence response vs DMSO, % at 10 µM. 360 tested, under 10 active. carboxyfluorescein RNA aptamer beads, flow cytometry quenching; hits give low values. shares compounds with GRK2 inh;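 active means response vs DMSO under 50%, meaning signal dropped by over half, treated as fluorescence quencher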;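 further: labelled aptamer on streptavidin beads without GRK2 as a quench counter-screen; 100% = bead fluorescence of DMSO wells and lower means quenching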
* marks the source's active call; other numbers are inactive results; x = not tested or not shown.

SMILES | DNMT1 block | SUMO1 PPI mod | Scp-1 inhibitor | GRK2 inh | LMPTP block | STEP block | GRK2 inh confirm | Aptamer quench SP | others
O=C(NCc1ccco1)c1cccc(NC(=O)c2ccccc2)c1 | -8 | 6 | -2 | 0 | -1 | -2 | -3 | 106
CN(C(=O)C1Cc2c(-c3ccc(Cl)cc3)ccnc2O1)c1ccccc1 (stereo unspecified) | 4 | 5 | x | x | 0 | 4 | x | x
CNc1ncnc2c1ncn2[C@H]1CN(Cc2ccc(F)cc2)C[C@@H](CO)O1 | 0 | -1 | x | x | 3 | 0 | x | x
CO[C@@H]1CN(C)C(=O)c2ccc(NS(=O)(=O)c3c(C)noc3C)cc2OC[C@@H](C)NC[C@@H]1C | x | 11 | x | x | 0 | x | x | x
COc1ccc(/C=N/NC(=O)c2ccccc2O)cc1Cn1cc([N+](=O)[O-])cn1 | 1 | -13 | -7 | 1 | 2 | -3 | x | x
COc1ccc(C(=O)C2CCCN(Cc3cnc(N4CCOCC4)s3)C2)cc1F (stereo unspecified) | -1 | 3 | -12 | 0 | 1 | 0 | -2 | 100
COC(=O)C[C@@H]1OC[C@H](C(C)C)N1S(=O)(=O)c1ccc(C)cc1 | x | 0 | x | x | -1 | x | x | x
NC(=O)c1ccsc1NC(=O)CS(=O)(=O)c1ccccc1 | 0 | 3 | -4 | 0 | -1 | 0 | x | x | GRK2 confirm 2=9;FAM quench SP=98
CN1CCN(c2ccc3sc(-n4ccc5ccccc54)nc3c2)CC1 | -11 | -22 | x | x | -6 | 5 | x | x
COc1ccc(NC(=O)c2ccccc2NC(=O)CSc2ccc(Cl)cc2)cc1 | 8 | -2 | -2 | 47* | -3 | -6 | 0 | 106
Cc1ccc(NC(=O)CCn2c(=O)[nH]c3ccsc3c2=O)cc1F | 0 | -1 | -1 | 71* | 1 | 0 | 0 | 99
O=C(Cn1nc(CNc2ccc(Br)cc2)[n+]2c1CCCCC2)c1ccc([N+](=O)[O-])cc1 | -5 | -87 | 4 | 86* | 2 | 2 | -28 | 94
Cc1ccc(F)cc1-c1cc2nc(NCCCN(C)C)n(C)c(=O)c2s1 | -1 | -16 | x | x | -2 | 0 | x | x
CCOc1cc(S(=O)(=O)N2CCN=C2Cc2ccccc2)ccc1F | -1 | 7 | 0 | 44* | -1 | -2 | x | x | GRK2 confirm 2=-7;FAM quench SP=101
COC(=O)c1ccc(C(C(=O)NC2CCCCC2)N(C(=O)Cc2cccs2)C2CC2)cc1 (stereo unspecified) | 3 | -2 | -7 | 86* | 0 | -10 | 18 | 98
CC(=O)NS(=O)(=O)c1ccc(NC(=O)c2cc3c(=O)n4ccccc4nc3s2)cc1 | 4 | -4 | 5 | 1 | 1 | 1 | x | x
CCc1noc(C)c1C(=O)Nc1cc(Cl)ccc1-n1cncn1 | -2 | -2 | -4 | 0 | -1 | -1 | x | x
Cc1ccc(S(=O)(=O)CCC(=O)NC2CCCC2)cc1 | 2 | -1 | -5 | 0 | 0 | -1 | x | x | GRK2 confirm 2=0;FAM quench SP=100
Cc1ccc(NC(=O)CSC2=C(C#N)C(c3ccco3)C3=C(CCCC3=O)N2)cc1 (stereo unspecified) | -4 | -9 | -11 | 57* | 2 | -4 | 0 | 94
COC(=O)CNc1nc(C2CC2)nc2c1nnn2Cc1ccccc1Cl | 6 | 4 | -6 | 0 | 0 | -3 | x | x
Cc1ccc(NC(=O)c2ccc(Cl)c(S(=O)(=O)Nc3c(C)n(C)n(-c4ccccc4)c3=O)c2)cc1Cl | -4 | 3 | -4 | x | 4 | 2 | x | x
COc1ccccc1NC(=O)c1ccccc1C(=O)Nc1ccccc1OC | 0 | 2 | -2 | 54* | 0 | -5 | x | x | GRK2 confirm 2=-10;FAM quench SP=101
CCc1ccc(NC(=O)N(C2CCC(C)CC2)C2CCN(C(C)=O)CC2)cc1 (stereo unspecified) | -1 | 4 | 1 | 57* | 0 | -1 | 3 | 93
Cc1cc(Cl)c2oc(C(=O)NC3CCC(O)CC3)c(C)c2c1 (stereo unspecified) | 0 | 8 | 34 | 65* | 0 | 0 | 0 | 97
CC(C)CCNC(=O)CCn1c(=S)oc2ccccc21 | 0 | 0 | -7 | 43* | -1 | 2 | 1 | 97
SMILES | DNMT1 block | SUMO1 PPI mod | Scp-1 inhibitor | GRK2 inh | LMPTP block | STEP block | GRK2 inh confirm | Aptamer quench SP | others
CC1C(=O)N(Cc2cn(CC3CCCCC3)nn2)CCS(=O)(=O)N1Cc1ccc(-c2ccc(Cl)cc2)cc1 (stereo unspecified) | -19 | -20 | x | x | 4 | -1 | x | x
O=C1Nc2cc(C(F)(F)F)ccc2N2CCCCC12 (stereo unspecified) | -1 | -1 | -12 | 52* | 2 | 0 | x | x | GRK2 confirm 2=27;FAM quench SP=94
Clc1nssc1=Nc1nncs1 | -17 | -9 | 2 | 0 | 33 | 20 | x | x
NC(=O)N(CCC(=O)O)c1ccccc1 | 15 | 6 | 20 | 78* | -2 | 1 | x | x | GRK2 confirm 2=29;FAM quench SP=99
CC(C)CNC(=O)CSc1nc2nn(-c3ccccc3)c(=O)c-2c2n1CCCCC2 | 1 | -20 | -2 | 39 | 0 | 2 | -4 | 99
CC1(C)NC(=O)N(CC(=O)Nc2ccc(-n3cnnn3)cc2)C1=O | 0 | -2 | 2 | 28 | 2 | 0 | 2 | 95
C=CC(=O)Nc1cccc(Nc2nc(N[C@H]3CC[C@H](N(C)C)CC3)nc3c2ncn3C(C)C)c1 | -57 | 33 | 7 | x | 8 | 3 | x | x
COc1ccccc1[C@@]1(C)ON(c2ccccc2C(F)(F)F)C1=O | 8 | 3 | 2 | 0 | 1 | -2 | x | x
Cc1cc(C)c2oc(C(=O)Nc3ccc(S(=O)(=O)Nc4nccs4)cc3)cc(=O)c2c1 | 0 | 4 | 4 | 3 | 8 | -2 | x | x
CCCNC(=O)c1cc(C2CCCCN2C(=O)c2cc(C(C)(C)C)nn2C)on1 (stereo unspecified) | 0 | -3 | x | x | 0 | 0 | x | x
O=Nc1c(O)ccc2cc(S(=O)(=O)O)ccc12 | 10 | -5 | 36 | x | -3 | 2 | x | x
O=C(NCc1cccnc1)c1cccc(NC(=O)c2ccco2)c1 | 2 | -3 | -3 | 0 | 0 | -4 | 5 | 97
CC(C)Oc1cccc(NC(=O)C2(C)CCCN2C(=O)C(C)C)c1 (stereo unspecified) | -2 | 3 | x | x | -1 | -3 | x | x
C[C@@H](NC(=O)[C@@H]1CCCN1C(=O)[C@@H]1CCCN1C(=O)c1cccs1)c1ccccc1 | x | 3 | x | x | -2 | x | x | x
